System: MS2 coat protein
Test: apparent Kd, MS2 coat protein; higher = weaker binding; RNA-MaP array; FMN 200 µM where present
Procedure, shortened: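 The titrant was SNAP-549-labelled MS2 coat protein, run from 0.7 or 1.5 nM in doubling steps to 3 µM. It was applied to designs transcribed by stalled E. coli RNA polymerase on Illumina sequencing-chip clusters, without ligand first and then with constant ligand, in 100 mM Tris-HCl pH 7.5, 80 mM KCl, 4 mM MgCl2, BSA, DTT, yeast tRNA and Tween-20. The apparent Kd is the median of filtered per-cluster binding-curve fits, with green signal normalised to red-channel RNA signal and control-cluster median Fmax.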

[1] = designed as: ON switch for flavin mononucleotide, no ligand
[2] = ligand present: flavin mononucleotide, designed as: ON switch for flavin mononucleotide
[3] = designed as: OFF switch for flavin mononucleotide, no ligand
[4] = ligand present: flavin mononucleotide, designed as: OFF switch for flavin mononucleotide

Row | Sequence | apparent Kd [1] | apparent Kd [2] | apparent Kd [3] | apparent Kd [4]
1 | GGAUGAUUAAUAGGAUAUUAUUUGUAAUUUGGUUAAGAAGGAUUAAUGAUUUAAACGACCUGUUACAUGAGGAUCACCCAUGUU | 95.5 nM | 74.1 nM | – | –
2 | GGAUGUCAAAGACAUCCAUAACGAACAUGAGGAUCACCCAUGUAGGAUAUGCUACUCAAAGAGUAGCAGAAGGACAUGUGUCUU | – | – | 30.3 nM | 150 nM
3 | GGAUUACAAAUUUAUUUAAUUCACAUGAGGAUCACCCAUGUGUAGGAUAUGCUAGUUAAGUAAUAGCAGAAGGACAUGUGCCUU | – | – | 8.82 nM | 9.26 nM
4 | GGAUUUGGUCCAAUUUCGGUGAGUAAGGAUAUGCAUGGCAUACAUGAGGAUCACCCAUGUUGUCGGCAGAAGGUGCCACAACGU | 45.7 nM | 16.3 nM | – | –
5 | GGCAAGUCAGGAUAUGCGAAGUCAGGACACACACUGACGAAGCAGAAGGGACAUGAGGAUCACCCAUGUAAGCC | – | – | 31.9 nM | 19.9 nM
6 | GGCAUGUGAGGAUAUCUGAUGUCUAACUUCGGUUAGACAUCAGAGAAGGCACAUGAGGAUCACCCAUGUCUGCC | – | – | 68.4 nM | 79.8 nM
7 | GGCCCGCGCGUGAGGAUAUGCUGAUUCUAGGAUUAGCAGAAGGCACAUGAGGAUCACCCAUGUCCAACUUGUCU | – | – | 28.6 nM | 36.1 nM
8 | GGCCGUAAUAAGGAUAUCACUAGCUUCGGCUAGUGAGAAGGUAUUACAUGAGGAUCACCCAUGUGGUCAGGCCA | – | – | 279 nM | 730 nM
9 | GGCGAACAGGCUAACAUGAGGAUCACCCAUGUGGACUCAUGGUAGGAUAUGCUGUACAAAGUACAGCAGAAGGGCCGGUGAGCC | 139 nM | 376 nM | – | –
10 | GGCGAAGUAGGAUAUACAUGAGGAUCACCCAUGUAACCUGAUGGCGUAGGUCUUCUAUGUAGAAGGGCUACGCC | – | – | 15.9 nM | 16.9 nM
11 | GGCGAGUAAGGAUAUUUUAACCUACAGACGAGUGAUGGUUAAGAGAAGGUACAUGAGGAUCACCCAUGUCAUCC | – | – | 16.2 nM | 19.8 nM
12 | GGCGGCGCGGGCCACCGCAGGACCAGAAGGACAUGAGGAUCACCCAUGUAGCAGAACAGGGCGGUGUAGGAUAUGGCAGGCUCG | – | – | 24.9 nM | 45.8 nM
13 | GGCGUGUUAGGAUAUCGCGGCGGCGGCGUUUGUUGUUGUUGUGAGAAGGAACAUGAGGAUCACCCAUGUGCGCC | – | – | 18.4 nM | 27.4 nM
14 | GGCUCAUUUACAUUAAUGUGCAGACAGGAUAUCCACGGCGGUUCCUACAUGAGGAUCACCCAUGUGGAGAAGGGUCGCUAAUGG | – | – | 19.6 nM | 28 nM
15 | GGCUCGAGGGUCUCCGCGUUCACAUGAGGAUCACCCAUGUAACAGGAUAUCGGGCCAAAGGGCAGCGAGAAGGGUUACUUGGGC | – | – | 6.43 nM | 14.6 nM
16 | GGGACUUACGAGAAGGGCUACAUGAGGAUCACCCAUGUAAAUCUUCGGGUAGCAGGAUAUCGGCGGCUACAGGAGGGCCAAGUC | – | – | 14.3 nM | 90.7 nM
17 | GGGAGUGGAGGGAAUAACAUGAGGAUCACCCAUGUAUGGGAGAGAAGGCAGGUUGGAGGGCGAUCUGAGGAUAUUUAGACUCUU | 19.9 nM | 13.5 nM | – | –
18 | GGGAUAGGAGGAUAUGUUCUAGCUCACAUGAGGAUCACCCAUGUGGUGUCCGUUGGUAGCGCAGAAGGCUUACCUA | – | – | 792 nM | 662 nM
19 | GGGCAACAUGAGGAUCACCCAUGUCAGGAUAUUGGGCCGGGCCCGAAAGGGCCCGGAACAAGAAGGGACAGCCC | – | – | 23.5 nM | 24.5 nM
20 | GGGCUGUCAGGAUAUCUCGGGCUCGGGUAAACUCGGGCUCGGGAGAAGGGACAUGAGGAUCACCCAUGUGGCCC | – | – | 30.4 nM | 33 nM
21 | GGGCUGUCAGGAUAUGCUUCGGCUUCGGAAAUGAAGUUGAAGUAGAAGGGACAUGAGGAUCACCCAUGUGGCCC | – | – | 28.9 nM | 35 nM
22 | GGGUAAUAUCGAGGAUAUGUCUAGACACAUGAGGAUCACCCAUGUAUGUGUAUAGAAGGCGAUAUUAACAGCAUGUUACAUGGG | 291 nM | 60.5 nM | – | –
23 | GGGUACAUCGGAGGAUAUCAUGUAAAUACAUGAGGAUCACCCAUGUCGAUGGAGACACCGGAGAUUGAGAAGGCCGAUGUACCG | 643 nM | 23.5 nM | – | –

From the EternaBench riboswitch data
